Experimental data taken from ChEMBL document CHEMBL4373653, “FgaPT2, a biocatalytic tool for alkyl-diversification of indole natural products” (Medchemcomm, 2019).
Calls of active or inactive are those of the source. No cut-off for these calls is given here.

How the values were obtained:
[1] = system: HCT-116; experiment: Cytotoxicity against human HCT116 cells incubated for 48 hrs by Celltiter-blue assay; format: cell-based; settings: HCT-116, 48 h
Method in brief: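 HCT-116 cells, 2.0e3 per well in McCoy's medium, grown 24 h. A baseline CellTiter-Blue reading (90 min, 37 °C; ex 544/em 590 nm) was taken at treatment. Serial dilutions were added at 4X in medium and incubated 48 h, then read again with CellTiter-Blue. Growth was expressed relative to untreated cells, four-parameter dose-response fit to IC50, n = 2, Taxol internal control.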

[2] = biological target: T1, Tryptophan dimethylallyltransferase (Neosartorya fumigata (strain ATCC MYA-4609 / Af293 / CBS 101355 / FGSCA1100) (Aspergillus fumigatus)) (UniProt Q50EL0); experiment: Substrate activity at recombinant N-terminal His6-fusion tagged Aspergillus fumigatus FgaPT2 expressed in Escherichia coli BL21 (DE3) assessed as alkylation of L-tryptophan by measuring product formation at pH 7.5 in Tris buffer after 16 hrs by RP-HPLC analysis
T1 sequence (whole entry): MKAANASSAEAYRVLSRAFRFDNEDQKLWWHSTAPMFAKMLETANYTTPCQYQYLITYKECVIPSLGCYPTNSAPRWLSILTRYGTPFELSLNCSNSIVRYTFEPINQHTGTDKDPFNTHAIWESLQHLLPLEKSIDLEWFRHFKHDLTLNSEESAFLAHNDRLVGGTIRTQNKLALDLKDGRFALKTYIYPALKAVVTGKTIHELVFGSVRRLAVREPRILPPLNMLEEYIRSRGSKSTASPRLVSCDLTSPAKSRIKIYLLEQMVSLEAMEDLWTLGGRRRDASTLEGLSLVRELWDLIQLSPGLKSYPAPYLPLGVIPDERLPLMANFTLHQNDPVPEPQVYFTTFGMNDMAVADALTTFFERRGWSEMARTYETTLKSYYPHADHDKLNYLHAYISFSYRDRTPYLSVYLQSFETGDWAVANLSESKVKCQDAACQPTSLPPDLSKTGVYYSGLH
Method in brief: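 The enzyme was codon-optimized and purified by Ni-NTA. Reaction: 1.2 mM alkyl-PP donor, 1 mM L-Trp, 5 μM FgaPT2 in 25 mM Tris pH 7.5, 5 mM MgCl2, 50 mM KCl, 35 °C for 16 h. It was quenched with an equal volume of methanol and centrifuged. Analysis was by RP-HPLC (C18, water/0.1% TFA–acetonitrile gradient, A254). Negative controls omitted the enzyme or the donor.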

[3] = substrate: O=P(O)(O)OP(=O)(O)OCC=C1CCCC1; settings: Aspergillus fumigatus Af293
[4] = substrate: O=P(O)(O)OP(=O)(O)OCc1ccc(Br)cc1; settings: Aspergillus fumigatus Af293
[5] = substrate: C/C=C/COP(=O)(O)OP(=O)(O)O; settings: Aspergillus fumigatus Af293
[6] = substrate: O=P(O)(O)OP(=O)(O)OCc1ccccc1; settings: Aspergillus fumigatus Af293
[7] = substrate: CCC(=CCOP(=O)(O)OP(=O)(O)O)CC; settings: Aspergillus fumigatus Af293
[8] = substrate: COc1cccc(COP(=O)(O)OP(=O)(O)O)c1; settings: Aspergillus fumigatus Af293
[9] = substrate: O=P(O)(O)OP(=O)(O)OCc1ccc(F)cc1; settings: Aspergillus fumigatus Af293
[10] = substrate: COc1ccccc1COP(=O)(O)OP(=O)(O)O; settings: Aspergillus fumigatus Af293
[11] = substrate: O=P(O)(O)OP(=O)(O)OCC=C1CCCCC1; settings: Aspergillus fumigatus Af293
[12] = substrate: O=P(O)(O)OP(=O)(O)OCC=C1CCCC1; settings: Aspergillus fumigatus Af293; remark: listed apart in the source
[13] = substrate: C=C/C=C(\C)COP(=O)(O)OP(=O)(O)O; settings: Aspergillus fumigatus Af293
[14] = substrate: O=P(O)(O)OP(=O)(O)OCc1ccc(Br)cc1; settings: Aspergillus fumigatus Af293; remark: listed apart in the source
[15] = substrate: C=C/C=C/COP(=O)(O)OP(=O)(O)O; settings: Aspergillus fumigatus Af293
[16] = substrate: C/C=C/COP(=O)(O)OP(=O)(O)O; settings: Aspergillus fumigatus Af293; remark: listed apart in the source
[17] = substrate: CC(C)=C/C=C/COP(=O)(O)OP(=O)(O)O; settings: Aspergillus fumigatus Af293
[18] = substrate: O=P(O)(O)OP(=O)(O)OCc1ccccc1; settings: Aspergillus fumigatus Af293; remark: listed apart in the source
[19] = substrate: O=P(O)(O)OP(=O)(O)OCc1ccc(Cl)cc1; settings: Aspergillus fumigatus Af293
[20] = substrate: CCC(=CCOP(=O)(O)OP(=O)(O)O)CC; settings: Aspergillus fumigatus Af293; remark: listed apart in the source
[21] = substrate: COc1cccc(COP(=O)(O)OP(=O)(O)O)c1; settings: Aspergillus fumigatus Af293; remark: listed apart in the source
[22] = substrate: O=P(O)(O)OP(=O)(O)OCc1ccc(F)cc1; settings: Aspergillus fumigatus Af293; remark: listed apart in the source
[23] = substrate: C/C=C/C=C(\C)COP(=O)(O)OP(=O)(O)O; settings: Aspergillus fumigatus Af293
[24] = substrate: C/C(Br)=C/COP(=O)(O)OP(=O)(O)O; settings: Aspergillus fumigatus Af293
[25] = substrate: COc1ccccc1COP(=O)(O)OP(=O)(O)O; settings: Aspergillus fumigatus Af293; remark: listed apart in the source
[26] = substrate: CC/C(C)=C/COP(=O)(O)OP(=O)(O)O; settings: Aspergillus fumigatus Af293
[27] = substrate: O=P(O)(O)OP(=O)(O)OCC=C1CCCCC1; settings: Aspergillus fumigatus Af293; remark: listed apart in the source
[28] = substrate: C/C(Cl)=C/COP(=O)(O)OP(=O)(O)O; settings: Aspergillus fumigatus Af293
[29] = substrate: O=P(O)(O)OP(=O)(O)OCC1=CCCCC1; settings: Aspergillus fumigatus Af293
[30] = substrate: O=P(O)(O)OP(=O)(O)OCC=C1CCCC1; settings: Aspergillus fumigatus Af293; remark: listed apart in the source
[31] = substrate: C=C/C=C(\C)COP(=O)(O)OP(=O)(O)O; settings: Aspergillus fumigatus Af293; remark: listed apart in the source
[32] = substrate: O=P(O)(O)OP(=O)(O)OCc1ccc(Br)cc1; settings: Aspergillus fumigatus Af293; remark: listed apart in the source
[33] = substrate: C=C/C=C/COP(=O)(O)OP(=O)(O)O; settings: Aspergillus fumigatus Af293; remark: listed apart in the source
[34] = substrate: C/C=C/COP(=O)(O)OP(=O)(O)O; settings: Aspergillus fumigatus Af293; remark: listed apart in the source
[35] = substrate: CC(C)=C/C=C/COP(=O)(O)OP(=O)(O)O; settings: Aspergillus fumigatus Af293; remark: listed apart in the source
[36] = substrate: O=P(O)(O)OP(=O)(O)OCc1ccccc1; settings: Aspergillus fumigatus Af293; remark: listed apart in the source
[37] = substrate: O=P(O)(O)OP(=O)(O)OCc1ccc(Cl)cc1; settings: Aspergillus fumigatus Af293; remark: listed apart in the source
[38] = substrate: CCC(=CCOP(=O)(O)OP(=O)(O)O)CC; settings: Aspergillus fumigatus Af293; remark: listed apart in the source
[39] = substrate: COc1cccc(COP(=O)(O)OP(=O)(O)O)c1; settings: Aspergillus fumigatus Af293; remark: listed apart in the source
[40] = substrate: O=P(O)(O)OP(=O)(O)OCc1ccc(F)cc1; settings: Aspergillus fumigatus Af293; remark: listed apart in the source
[41] = substrate: C/C=C/C=C(\C)COP(=O)(O)OP(=O)(O)O; settings: Aspergillus fumigatus Af293; remark: listed apart in the source
[42] = substrate: COc1ccccc1COP(=O)(O)OP(=O)(O)O; settings: Aspergillus fumigatus Af293; remark: listed apart in the source
[43] = substrate: CC/C(C)=C/COP(=O)(O)OP(=O)(O)O; settings: Aspergillus fumigatus Af293; remark: listed apart in the source
[44] = substrate: O=P(O)(O)OP(=O)(O)OCC=C1CCCCC1; settings: Aspergillus fumigatus Af293; remark: listed apart in the source
[45] = substrate: C/C(Cl)=C/COP(=O)(O)OP(=O)(O)O; settings: Aspergillus fumigatus Af293; remark: listed apart in the source
[46] = substrate: O=P(O)(O)OP(=O)(O)OCC1=CCCCC1; settings: Aspergillus fumigatus Af293; remark: listed apart in the source

Molecule: O=C1NC(O)c2c1c1c3ccccc3[nH]c1c1[nH]c3ccccc3c21 (stereo not given)
- IC50 [1]: 11 µM

Molecule: COc1ccc(COP(=O)(O)OP(=O)(O)O)c(OC)c1
- Activity [2]: inactive

Molecule: O=[N+]([O-])c1ccc(COP(=O)(O)OP(=O)(O)O)cc1
- Activity [2]: inactive

Molecule: C=C(C)COP(=O)(O)OP(=O)(O)O
- Activity [2]: inactive

Molecule: COc1ccc(COP(=O)(O)OP(=O)(O)O)cc1OC
- Activity [2]: inactive

Molecule: Cc1ccc(COP(=O)(O)OP(=O)(O)O)cc1
- Activity [2]: inactive

Molecule: CCC(=CCc1ccc2[nH]c3c4[nH]c5ccccc5c4c4c(c3c2c1)C(=O)NC4O)CC (stereo not given)
- IC50 [1]: 35 µM

Molecule: O=C1NC(O)c2c1c1c3cc(CC=C4CCCC4)ccc3[nH]c1c1[nH]c3ccccc3c21 (stereo not given)
- IC50 [1]: 58 µM

Molecule: CC(C)=CCc1ccc2[nH]c3c4[nH]c5ccccc5c4c4c(c3c2c1)C(=O)NC4O (stereo not given)
- IC50 [1]: 62 µM

Molecule: O=C1NC(O)c2c1c1c3cc(CC4=CCCCC4)ccc3[nH]c1c1[nH]c3ccccc3c21 (stereo not given)
- IC50 [1]: 61 µM

Molecule: O=C1NC(O)c2c1c1c3cc(CC=C4CCCCC4)ccc3[nH]c1c1[nH]c3ccccc3c21 (stereo not given)
- IC50 [1]: 31 µM

Molecule: CC/C(C)=C/Cc1ccc2[nH]c3c4[nH]c5ccccc5c4c4c(c3c2c1)C(=O)NC4O (stereo not given)
- IC50 [1]: 38 µM

Molecule: CC(=O)COP(=O)(O)OP(=O)(O)O
- Activity [2]: inactive

Molecule: O=P(O)(O)OP(=O)(O)OCc1cc(F)cc(F)c1
- Activity [2]: inactive

Molecule: COc1ccc(COP(=O)(O)OP(=O)(O)O)cc1
- Activity [2]: inactive

Molecule: COc1cc(COP(=O)(O)OP(=O)(O)O)cc(OC)c1OC
- Activity [2]: inactive

B1: Tryptophan dimethylallyltransferase (Neosartorya fumigata (strain ATCC MYA-4609 / Af293 / CBS 101355 / FGSCA1100) (Aspergillus fumigatus)), Q50EL0 (protein)
chain: MKAANASSAEAYRVLSRAFRFDNEDQKLWWHSTAPMFAKMLETANYTTPCQYQYLITYKECVIPSLGCYPTNSAPRWLSILTRYGTPFELSLNCSNSIVRYTFEPINQHTGTDKDPFNTHAIWESLQHLLPLEKSIDLEWFRHFKHDLTLNSEESAFLAHNDRLVGGTIRTQNKLALDLKDGRFALKTYIYPALKAVVTGKTIHELVFGSVRRLAVREPRILPPLNMLEEYIRSRGSKSTASPRLVSCDLTSPAKSRIKIYLLEQMVSLEAMEDLWTLGGRRRDASTLEGLSLVRELWDLIQLSPGLKSYPAPYLPLGVIPDERLPLMANFTLHQNDPVPEPQVYFTTFGMNDMAVADALTTFFERRGWSEMARTYETTLKSYYPHADHDKLNYLHAYISFSYRDRTPYLSVYLQSFETGDWAVANLSESKVKCQDAACQPTSLPPDLSKTGVYYSGLH
- Km [3]: 310 µM
- Km [4]: 320 µM
- Km [5]: 140 µM
- Km [6]: 220 µM
- Km [7]: 370 µM
- Km [8]: 730 µM
- Km [9]: 400 µM
- Km [10]: 570 µM
- Km [11]: 1400 µM
- kcat/Km [12]: 267 M⁻¹ s⁻¹
- kcat/Km [13]: 267 M⁻¹ s⁻¹
- kcat/Km [14]: 7 M⁻¹ s⁻¹
- kcat/Km [15]: 650 M⁻¹ s⁻¹
- kcat/Km [16]: 65 M⁻¹ s⁻¹
- kcat/Km [17]: 433 M⁻¹ s⁻¹
- kcat/Km [18]: 103 M⁻¹ s⁻¹
- kcat/Km [19]: 7.67 M⁻¹ s⁻¹
- kcat/Km [20]: 283 M⁻¹ s⁻¹
- kcat/Km [21]: 3.83 M⁻¹ s⁻¹
- kcat/Km [22]: 11.5 M⁻¹ s⁻¹
- kcat/Km [23]: 200 M⁻¹ s⁻¹
- kcat/Km [24]: 21.7 M⁻¹ s⁻¹
- kcat/Km [25]: 56.7 M⁻¹ s⁻¹
- kcat/Km [26]: 350 M⁻¹ s⁻¹
- kcat/Km [27]: 36.7 M⁻¹ s⁻¹
- kcat/Km [28]: 41.7 M⁻¹ s⁻¹
- kcat/Km [29]: 16.7 M⁻¹ s⁻¹
- kcat [30]: 0.084 s⁻¹
- kcat [31]: 0.337 s⁻¹
- kcat [32]: 0.00223 s⁻¹
- kcat [33]: 0.433 s⁻¹
- kcat [34]: 0.0095 s⁻¹
- kcat [35]: 0.467 s⁻¹
- kcat [36]: 0.0227 s⁻¹
- kcat [37]: 0.00327 s⁻¹
- kcat [38]: 0.108 s⁻¹
- kcat [39]: 0.00283 s⁻¹
- kcat [40]: 0.0046 s⁻¹
- kcat [41]: 0.282 s⁻¹
- kcat [42]: 0.0322 s⁻¹
- kcat [43]: 0.165 s⁻¹
- kcat [44]: 0.0533 s⁻¹
- kcat [45]: 0.0217 s⁻¹
- kcat [46]: 0.00267 s⁻¹
